# Measured values reported in ChEMBL document CHEMBL4715736, “Identification of anticancer agents based on the thieno[2,3-b]pyridine and 1H-pyrazole molecular scaffolds” (2016).
# Tested on: M14
# Assay: Growth inhibition of human M14 cells assessed as cell growth at 10 uM incubated for 48 hrs by sulforhodamine B assay relative to control
# Format: functional
# Details: read-out: Activity
# In short: (§1)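 Submitted to the NCI Developmental Therapeutics Program for the NCI60 human tumour cell line panel. First screen at a single 10 µM concentration. Read-out is growth relative to untreated control cells set at 100%.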
row,Compound,growth at 10 µM [%]
1,CC(=O)c1cccc(NC(=O)c2sc3nc4c(cc3c2N)C(=O)CCC4)c1,100

# Tested on: NCI-H460
# Assay: Growth inhibition of human NCI-H460 cells assessed as cell growth at 10 uM incubated for 48 hrs by sulforhodamine B assay relative to control
# Format: functional
# Details: read-out: Activity
# In short: as §1
row,Compound,growth at 10 µM [%]
1,CC(=O)c1cccc(NC(=O)c2sc3nc4c(cc3c2N)C(=O)CCC4)c1,108

# Tested on: SN12C
# Assay: Growth inhibition of human SN12C cells assessed as cell growth at 10 uM incubated for 48 hrs by sulforhodamine B assay relative to control
# Format: functional
# Details: read-out: Activity
# In short: (§2)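 Run by the NCI Developmental Therapeutics Program as part of its 60-line human tumour panel. Each compound tested at a single 10 µM dose. Growth expressed as % relative to untreated control cells (100%).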
row,Compound,growth at 10 µM [%]
1,CC(=O)c1cccc(NC(=O)c2sc3nc4c(cc3c2N)C(=O)CCC4)c1,109

# Tested on: HL-60(TB)
# Assay: Growth inhibition of human HL-60(TB) cells assessed as cell growth at 10 uM incubated for 48 hrs by sulforhodamine B assay relative to control
# Format: functional
# Details: read-out: Activity
# In short: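 Screened by the NCI Developmental Therapeutics Program on its panel of 60 human tumour cell lines. Compounds were first tested at a single 10 µM dose, and compounds active there went to dose-response curves. Growth is expressed relative to untreated control (100%). GI50 (50% of maximal proliferation inhibition) and TGI (total growth inhibition) were derived from the dose-response data.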
row,Compound,growth at 10 µM [%]
1,CC(=O)c1cccc(NC(=O)c2sc3nc4c(cc3c2N)C(=O)CCC4)c1,102

# Tested on: KM12
# Assay: Growth inhibition of human KM12 cells assessed as cell growth at 10 uM incubated for 48 hrs by sulforhodamine B assay relative to control
# Format: functional
# Details: read-out: Activity
# In short: as §1
row,Compound,growth at 10 µM [%]
1,CC(=O)c1cccc(NC(=O)c2sc3nc4c(cc3c2N)C(=O)CCC4)c1,95.2

# Tested on: MDA-MB-435
# Assay: Growth inhibition of human MDA-MB-435 cells assessed as cell growth at 10 uM incubated for 48 hrs by sulforhodamine B assay relative to control
# Format: functional
# Details: read-out: Activity
# In short: as §1
row,Compound,growth at 10 µM [%]
1,CC(=O)c1cccc(NC(=O)c2sc3nc4c(cc3c2N)C(=O)CCC4)c1,66.8

# Tested on: CCRF-CEM
# Assay: Growth inhibition of human CCRF-CEM cells assessed as cell growth at 10 uM incubated for 48 hrs by sulforhodamine B assay relative to control
# Format: functional
# Details: read-out: Activity
# In short: (§3)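 NCI Developmental Therapeutics Program NCI60 panel. Compounds that were active in the 10 µM one-dose screen went on to dose–response testing. Growth at each concentration is expressed relative to untreated control (100%). GI50 (concentration giving 50% of maximal inhibition of proliferation) and TGI (concentration giving total growth inhibition) were derived from the curves.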
row,Compound,growth at 10 µM [%]
1,CC(=O)c1cccc(NC(=O)c2sc3nc4c(cc3c2N)C(=O)CCC4)c1,99.7

# Tested on: SNB-75
# Assay: Growth inhibition of human SNB-75 cells assessed as cell growth at 10 uM incubated for 48 hrs by sulforhodamine B assay relative to control
# Format: functional
# Details: read-out: Activity
# In short: as §2
row,Compound,growth at 10 µM [%]
1,CC(=O)c1cccc(NC(=O)c2sc3nc4c(cc3c2N)C(=O)CCC4)c1,94.2

# Tested on: RXF 393
# Assay: Growth inhibition of human RXF 393 cells assessed as cell growth at 10 uM incubated for 48 hrs by sulforhodamine B assay relative to control
# Format: functional
# Details: read-out: Activity
# In short: as §2
row,Compound,growth at 10 µM [%]
1,CC(=O)c1cccc(NC(=O)c2sc3nc4c(cc3c2N)C(=O)CCC4)c1,104

# Tested on: IGROV-1
# Assay: Growth inhibition of human IGROV-1 cells assessed as cell growth at 10 uM incubated for 48 hrs by sulforhodamine B assay relative to control
# Format: functional
# Details: read-out: Activity
# In short: as §1
row,Compound,growth at 10 µM [%]
1,CC(=O)c1cccc(NC(=O)c2sc3nc4c(cc3c2N)C(=O)CCC4)c1,96.2

# Tested on: SF-539
# Assay: Growth inhibition of human SF-539 cells assessed as cell growth at 10 uM incubated for 48 hrs by sulforhodamine B assay relative to control
# Format: functional
# Details: read-out: Activity
# In short: as §2
row,Compound,growth at 10 µM [%]
1,CC(=O)c1cccc(NC(=O)c2sc3nc4c(cc3c2N)C(=O)CCC4)c1,101

# Tested on: SK-MEL-5
# Assay: Growth inhibition of human SK-MEL-5 cells assessed as cell growth at 10 uM incubated for 48 hrs by sulforhodamine B assay relative to control
# Format: functional
# Details: read-out: Activity
# In short: as §2
row,Compound,growth at 10 µM [%]
1,CC(=O)c1cccc(NC(=O)c2sc3nc4c(cc3c2N)C(=O)CCC4)c1,96

# Tested on: MDA-MB-468
# Assay: Growth inhibition of human MDA-MB-468 cells assessed as cell growth at 10 uM incubated for 48 hrs by sulforhodamine B assay relative to control
# Format: functional
# Details: read-out: Activity
# In short: as §1
row,Compound,growth at 10 µM [%]
1,CC(=O)c1cccc(NC(=O)c2sc3nc4c(cc3c2N)C(=O)CCC4)c1,82.8

# Tested on: SF-295
# Assay: Growth inhibition of human SF-295 cells assessed as cell growth at 10 uM incubated for 48 hrs by sulforhodamine B assay relative to control
# Format: functional
# Details: read-out: Activity
# In short: as §2
row,Compound,growth at 10 µM [%]
1,CC(=O)c1cccc(NC(=O)c2sc3nc4c(cc3c2N)C(=O)CCC4)c1,90.8

# Tested on: A549
# Assay: Growth inhibition of human A549/ATCC cells assessed as cell growth at 10 uM incubated for 48 hrs by sulforhodamine B assay relative to control
# Format: functional
# Details: read-out: Activity
# In short: as §3
row,Compound,growth at 10 µM [%]
1,CC(=O)c1cccc(NC(=O)c2sc3nc4c(cc3c2N)C(=O)CCC4)c1,92.8

# Tested on: NCI-H226
# Assay: Growth inhibition of human NCI-H226 cells assessed as cell growth at 10 uM incubated for 48 hrs by sulforhodamine B assay relative to control
# Format: functional
# Details: read-out: Activity
# In short: as §1
row,Compound,growth at 10 µM [%]
1,CC(=O)c1cccc(NC(=O)c2sc3nc4c(cc3c2N)C(=O)CCC4)c1,102

# Tested on: NCI/ADR-RES
# Assay: Growth inhibition of human NCI/ADR-RES cells assessed as cell growth at 10 uM incubated for 48 hrs by sulforhodamine B assay relative to control
# Format: functional
# Details: read-out: Activity
# In short: as §1
row,Compound,growth at 10 µM [%]
1,CC(=O)c1cccc(NC(=O)c2sc3nc4c(cc3c2N)C(=O)CCC4)c1,107

# Tested on: NCI-H322M
# Assay: Growth inhibition of human NCI-H322M cells assessed as cell growth at 10 uM incubated for 48 hrs by sulforhodamine B assay relative to control
# Format: functional
# Details: read-out: Activity
# In short: as §1
row,Compound,growth at 10 µM [%]
1,CC(=O)c1cccc(NC(=O)c2sc3nc4c(cc3c2N)C(=O)CCC4)c1,111

# Tested on: SK-MEL-28
# Assay: Growth inhibition of human SK-MEL-28 cells assessed as cell growth at 10 uM incubated for 48 hrs by sulforhodamine B assay relative to control
# Format: functional
# Details: read-out: Activity
# In short: as §2
row,Compound,growth at 10 µM [%]
1,CC(=O)c1cccc(NC(=O)c2sc3nc4c(cc3c2N)C(=O)CCC4)c1,92.4

# Tested on: OVCAR-5
# Assay: Growth inhibition of human OVCAR-5 cells assessed as cell growth at 10 uM incubated for 48 hrs by sulforhodamine B assay relative to control
# Format: functional
# Details: read-out: Activity
# In short: as §2
row,Compound,growth at 10 µM [%]
1,CC(=O)c1cccc(NC(=O)c2sc3nc4c(cc3c2N)C(=O)CCC4)c1,106

# Tested on: Hs-578T
# Assay: Growth inhibition of human Hs-578T cells assessed as cell growth at 10 uM incubated for 48 hrs by sulforhodamine B assay relative to control
# Format: functional
# Details: read-out: Activity
# In short: as §1
row,Compound,growth at 10 µM [%]
1,CC(=O)c1cccc(NC(=O)c2sc3nc4c(cc3c2N)C(=O)CCC4)c1,106

# Tested on: HOP-92
# Assay: Growth inhibition of human HOP-92 cells assessed as cell growth at 10 uM incubated for 48 hrs by sulforhodamine B assay relative to control
# Format: functional
# Details: read-out: Activity
# In short: as §1
row,Compound,growth at 10 µM [%]
1,CC(=O)c1cccc(NC(=O)c2sc3nc4c(cc3c2N)C(=O)CCC4)c1,92.8

# Tested on: MOLT-4
# Assay: Growth inhibition of human MOLT-4 cells assessed as cell growth at 10 uM incubated for 48 hrs by sulforhodamine B assay relative to control
# Format: functional
# Details: read-out: Activity
# In short: as §1
row,Compound,growth at 10 µM [%]
1,CC(=O)c1cccc(NC(=O)c2sc3nc4c(cc3c2N)C(=O)CCC4)c1,107

# Tested on: HCT-15
# Assay: Growth inhibition of human HCT-15 cells assessed as cell growth at 10 uM incubated for 48 hrs by sulforhodamine B assay relative to control
# Format: functional
# Details: read-out: Activity
# In short: as §1
row,Compound,growth at 10 µM [%]
1,CC(=O)c1cccc(NC(=O)c2sc3nc4c(cc3c2N)C(=O)CCC4)c1,93.7

# Tested on: UACC-62
# Assay: Growth inhibition of human UACC-62 cells assessed as cell growth at 10 uM incubated for 48 hrs by sulforhodamine B assay relative to control
# Format: functional
# Details: read-out: Activity
# In short: as §2
row,Compound,growth at 10 µM [%]
1,CC(=O)c1cccc(NC(=O)c2sc3nc4c(cc3c2N)C(=O)CCC4)c1,98.4

# Tested on: A498
# Assay: Growth inhibition of human A498 cells assessed as cell growth at 10 uM incubated for 48 hrs by sulforhodamine B assay relative to control
# Format: functional
# Details: read-out: Activity
# In short: as §3
row,Compound,growth at 10 µM [%]
1,CC(=O)c1cccc(NC(=O)c2sc3nc4c(cc3c2N)C(=O)CCC4)c1,86.9

# Tested on: OVCAR-3
# Assay: Growth inhibition of human OVCAR-3 cells assessed as cell growth at 10 uM incubated for 48 hrs by sulforhodamine B assay relative to control
# Format: functional
# Details: read-out: Activity
# In short: as §2
row,Compound,growth at 10 µM [%]
1,CC(=O)c1cccc(NC(=O)c2sc3nc4c(cc3c2N)C(=O)CCC4)c1,120

# Tested on: HOP-62
# Assay: Growth inhibition of human HOP-62 cells assessed as cell growth at 10 uM incubated for 48 hrs by sulforhodamine B assay relative to control
# Format: functional
# Details: read-out: Activity
# In short: as §1
row,Compound,growth at 10 µM [%]
1,CC(=O)c1cccc(NC(=O)c2sc3nc4c(cc3c2N)C(=O)CCC4)c1,97.9

# Tested on: HCT-116
# Assay: Growth inhibition of human HCT-116 cells assessed as cell growth at 10 uM incubated for 48 hrs by sulforhodamine B assay relative to control
# Format: functional
# Details: read-out: Activity
# In short: as §1
row,Compound,growth at 10 µM [%]
1,CC(=O)c1cccc(NC(=O)c2sc3nc4c(cc3c2N)C(=O)CCC4)c1,108

# Tested on: PC-3
# Assay: Growth inhibition of human PC-3 cells assessed as cell growth at 10 uM incubated for 48 hrs by sulforhodamine B assay relative to control
# Format: functional
# Details: read-out: Activity
# In short: as §2
row,Compound,growth at 10 µM [%]
1,CC(=O)c1cccc(NC(=O)c2sc3nc4c(cc3c2N)C(=O)CCC4)c1,96.3

# Tested on: UACC-257
# Assay: Growth inhibition of human UACC-257 cells assessed as cell growth at 10 uM incubated for 48 hrs by sulforhodamine B assay relative to control
# Format: functional
# Details: read-out: Activity
# In short: as §2
row,Compound,growth at 10 µM [%]
1,CC(=O)c1cccc(NC(=O)c2sc3nc4c(cc3c2N)C(=O)CCC4)c1,99.3

# Tested on: UO-31
# Assay: Growth inhibition of human UO-31 cells assessed as cell growth at 10 uM incubated for 48 hrs by sulforhodamine B assay relative to control
# Format: functional
# Details: read-out: Activity
# In short: as §2
row,Compound,growth at 10 µM [%]
1,CC(=O)c1cccc(NC(=O)c2sc3nc4c(cc3c2N)C(=O)CCC4)c1,99.7
